Data published in ChEMBL document CHEMBL1777799, “Design, synthesis, and biological evaluation of substituted hydrazone and pyrazole derivatives as selective COX-2 inhibitors: Molecular docking study” (Bioorg Med Chem, 2011).
Activity calls are given as the source filed them. The rule behind the calls is not given here.

Legend:
Rattus norvegicus [1] = test: Antiinflammatory activity in Sprague-Dawley rat assessed as inhibition of carrageenan-induced foot paw oedema at 200 mg/kg, ip after 1 hr by plethysmometer analysis relative to control; type: functional; details: for inhibition in vivo at 200 mg/kg: route intraperitoneal
Method in brief: (§1)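 Male Sprague–Dawley rats (250 g), fasted at least 16 h with water available. Compounds were given i.p. as a 1 mL suspension in 0.5% methyl cellulose; controls received vehicle. Paw volume was read by water-displacement plethysmometer before treatment and 1 and 2 h after. Activity (%) = (1 − D/C) × 100, where D and C are paw-volume changes in treated and control rats; mean ± SEM, n = 4–6.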

Rattus norvegicus [2] = test: Antiinflammatory activity in Sprague-Dawley rat assessed as inhibition of carrageenan-induced foot paw oedema at 200 mg/kg, ip after 2 hrs by plethysmometer analysis relative to control; type: functional; details: for inhibition in vivo at 200 mg/kg: route intraperitoneal; method in brief: as §1
[3] = biological target: T1, Prostaglandin G/H synthase 1 (Ovis aries, UniProt P05979); test: Inhibition of ovine COX1 assessed as PGF2alpha production from PGH2 after 5 mins by enzyme immunoassay
T1 sequence (P05979 whole entry): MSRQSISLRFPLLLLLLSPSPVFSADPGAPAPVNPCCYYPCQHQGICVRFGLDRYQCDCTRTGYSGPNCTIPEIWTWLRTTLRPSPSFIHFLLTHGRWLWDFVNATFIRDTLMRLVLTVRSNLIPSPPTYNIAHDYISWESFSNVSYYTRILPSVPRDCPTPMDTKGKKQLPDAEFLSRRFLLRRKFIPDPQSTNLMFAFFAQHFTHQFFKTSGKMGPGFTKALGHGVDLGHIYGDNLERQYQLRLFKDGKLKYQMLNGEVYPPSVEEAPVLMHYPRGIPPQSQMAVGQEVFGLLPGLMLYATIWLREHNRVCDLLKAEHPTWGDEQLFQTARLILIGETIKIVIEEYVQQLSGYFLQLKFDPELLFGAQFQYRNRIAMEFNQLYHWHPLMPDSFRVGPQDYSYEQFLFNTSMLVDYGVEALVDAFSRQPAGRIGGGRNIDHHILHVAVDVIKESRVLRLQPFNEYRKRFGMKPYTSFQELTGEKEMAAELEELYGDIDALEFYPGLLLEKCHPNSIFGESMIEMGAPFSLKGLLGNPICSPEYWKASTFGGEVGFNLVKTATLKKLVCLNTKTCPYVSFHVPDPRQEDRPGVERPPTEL
Method in brief: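 Ovine COX-1 in reaction buffer with 2 mM phenol and heme, preincubated with six test concentrations (1 mL final) for 5 min at 37 °C. Arachidonic acid was then added and the reaction stopped with 1 M HCl after 2 min. Prostanoids were reduced with stannous chloride and quantified by competitive acetylcholinesterase-tracer EIA (Ellman's reagent, 410 nm). IC50 came from concentration–inhibition curves, duplicate determinations.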

Rattus norvegicus [4] = test: Antiinflammatory activity in Sprague-Dawley rat assessed as inhibition of carrageenan-induced foot paw oedema at 100 mg/kg, ip after 1 hr by plethysmometer analysis relative to control; type: functional; details: route intraperitoneal; method in brief: as §1
Rattus norvegicus [5] = test: Antiinflammatory activity in Sprague-Dawley rat assessed as inhibition of carrageenan-induced foot paw oedema at 100 mg/kg, ip after 2 hrs by plethysmometer analysis relative to control; type: functional; details: route intraperitoneal; method in brief: as §1
Rattus norvegicus [6] = test: Antiinflammatory activity in ip dosed Sprague-Dawley rat assessed as inhibition of carrageenan-induced foot paw oedema after 2 hrs by plethysmometer analysis; type: functional
Method in brief: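 Rat carrageenan paw oedema: male Sprague–Dawley rats (250 g), fasted ≥16 h, dosed i.p. with a 1 mL suspension in 0.5% methyl cellulose. Paw swelling was measured by plethysmometer water displacement, and percent inhibition was taken against vehicle controls.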

[7] = biological target: T2, Prostaglandin G/H synthase 1 (Ovis aries) (UniProt P05979); test: Inhibition of ovine COX1 assessed as PGF2alpha production from PGH2 at 0.5 uM after 5 mins by enzyme immunoassay
T2 sequence (whole entry): T1 sequence (P05979 whole entry)
Method in brief: (§2)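 Enzyme (ovine COX-1) with heme in buffer containing 2 mM phenol was preincubated with the test compound for 5 min at 37 °C, then given arachidonic acid for 2 min before quenching with 1 M HCl. Products were reduced with stannous chloride and measured by competitive PG-tracer EIA at 410 nm. Percent inhibition was calculated against control incubations.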

[8] = biological target: T2, Prostaglandin G/H synthase 1 (Ovis aries); test: Inhibition of ovine COX1 assessed as PGF2alpha production from PGH2 at 100 uM after 5 mins by enzyme immunoassay; method in brief: as §2

Row | Structure (SMILES) | inhibition in vivo at 200 mg/kg (Rattus norvegicus [1]) | inhibition in vivo at 200 mg/kg (Rattus norvegicus [2]) | IC50 [3] | inhibition in vivo at 100 mg/kg (Rattus norvegicus [4]) | inhibition in vivo at 100 mg/kg (Rattus norvegicus [5]) | ED50 (Rattus norvegicus [6]) | inhibition [7] | inhibition [8] | inhibition (Rattus norvegicus [1]) | inhibition (Rattus norvegicus [2])
1 | FC(F)(F)C1=NN=C(c2ccc(Cl)cc2)/C1=N/Nc1ccccc1Cl | 38.4% | 15.1% | > 50 µM | – | – | – | – | – | – | –
2 | O=Cc1c(C(F)(F)F)nn(-c2ccccc2)c1-c1ccc(Cl)cc1 | 75% | 59.1% | > 50 µM | 24.1% | 40.3% | 190 mg/kg | – | – | – | –
3 | FC(F)(F)C1=NN=C(c2ccc(Cl)cc2)/C1=N/Nc1ccc(Br)cc1 | 26.3% | 52.1% | > 50 µM | 17.5% | 31.3% | 180 mg/kg | – | – | – | –
4 | COc1ccc(N/N=C(\C(=O)c2ccc(Cl)cc2)C(=O)C(F)(F)F)cc1 | 27.6% | 42.2% | > 50 µM | 0% | 3.8% | 240 mg/kg | 31% | 25% | – | –
5 | O=C(/C=C/c1c(C(F)(F)F)nn(-c2ccccc2)c1-c1ccc(Cl)cc1)c1ccc(Cl)cc1 | 1.5% | 4.4% | > 50 µM | – | – | – | – | – | – | –
6 | CN1CCC(=O)/C(=C/c2c(C(F)(F)F)nn(-c3ccccc3)c2-c2ccc(Cl)cc2)C1 | 6.7% | 20.3% | > 50 µM | – | – | – | – | – | – | –
7 | O=C(/C(=N\Nc1ccc(Br)cc1)C(=O)C(F)(F)F)c1ccc(Cl)cc1 | 35% | 33.8% | > 50 µM | 0% | 13.9% | 280 mg/kg | – | – | – | –
8 | O=C(/C(=N\Nc1ccc(Cl)cc1)C(=O)C(F)(F)F)c1ccc(Cl)cc1 | 26.7% | 35.2% | > 50 µM | – | – | – | – | – | – | –
9 | CCN1CCC(=O)/C(=C/c2c(C(F)(F)F)nn(-c3ccccc3)c2-c2ccc(Cl)cc2)C1 | 80% | 89.7% | > 50 µM | 41% | 64% | 120 mg/kg | – | – | – | –
10 | FC(F)(F)C1=NN=C(c2ccc(Cl)cc2)/C1=N/Nc1cc(C(F)(F)F)cc(C(F)(F)F)c1 | 40.8% | 28.8% | > 50 µM | 3.4% | 17.3% | – | – | – | – | –
11 | FC(F)(F)C1=NN=C(c2ccc(Cl)cc2)/C1=N/Nc1ccc(Cl)cc1 | 8.1% | 9.1% | > 50 µM | – | – | – | – | – | – | –
12 | O=C1CCCC/C1=C\c1c(C(F)(F)F)nn(-c2ccccc2)c1-c1ccc(Cl)cc1 | 33.7% | 23.9% | > 50 µM | – | – | – | – | – | – | –
13 | O=C(O)Cc1ccccc1Nc1c(Cl)cccc1Cl [DICLOFENAC SODIUM] | – | – | – | 88.5% | 89.5% | – | – | – | – | –
14 | O=C(/C(=N\Nc1ccccc1Cl)C(=O)C(F)(F)F)c1ccc(Cl)cc1 | 47.1% | 41.7% | > 50 µM | 0% | 19.3% | 260 mg/kg | 31% | 25% | – | –
15 | O=C(/C(=N\Nc1ccc([N+](=O)[O-])cc1)C(=O)C(F)(F)F)c1ccc(Cl)cc1 | 35.8% | 57.3% | > 50 µM | 0% | 17.9% | 170 mg/kg | 31% | 25% | – | –
16 | O=C1CCC/C1=C\c1c(C(F)(F)F)nn(-c2ccccc2)c1-c1ccc(Cl)cc1 | 80.7% | 82% | > 50 µM | 37% | 67% | 118 mg/kg | – | – | – | –
17 | COc1ccc(N/N=C2/C(c3ccc(Cl)cc3)=NN=C2C(F)(F)F)cc1 | – | – | > 50 µM | – | – | – | – | – | inactive | inactive
18 | O=C(/C(=N\Nc1cc(C(F)(F)F)cc(C(F)(F)F)c1)C(=O)C(F)(F)F)c1ccc(Cl)cc1 | 80% | 88.4% | > 50 µM | 33% | 59% | 112 mg/kg | – | – | – | –
19 | O=C(/C=C/c1c(C(F)(F)F)nn(-c2ccccc2)c1-c1ccc(Cl)cc1)c1ccccc1 | 1.8% | 2.6% | > 50 µM | – | – | – | – | – | – | –
20 | O=[N+]([O-])c1ccc(N/N=C2/C(c3ccc(Cl)cc3)=NN=C2C(F)(F)F)cc1 | 4% | 7% | > 50 µM | – | – | – | – | – | – | –
